# Experimental data from different studies.
# Compare with care: the assays were run in different laboratories.
Structure (SMILES),tested on,effect on,method,strain,time,endpoint,result
O=c1ccc2nc3ccc(O)cc3oc-2c1,Pseudomonas aeruginosa,microbial growth,,,24 h,MIC,> 32 µg/mL
Oc1c(Cl)cc(Cl)cc1-c1[nH]c(Cl)c(Cl)c1Cl,Pseudomonas aeruginosa,microbial growth,,ATCC27853,,MIC,64 µM
COc1c(N2CC3CCCNC3C2)c(F)cc2c(=O)c(C(=O)OCc3cnc([N+](=O)[O-])s3)cn(C3CC3)c12 (centres unmarked),Pseudomonas aeruginosa,microbial growth,,ATCC27853,,MIC,6 µM
O=c1ccc2nc3ccc(OCc4ccc([N+](=O)[O-])o4)cc3oc-2c1,Pseudomonas aeruginosa,microbial growth,,,24 h,MIC,> 32 µg/mL
Cc1sc2c(c1C)C(c1ccc(Cl)cc1)=N[C@@H](CC(=O)OC(C)(C)C)c1nnc(C)n1-2,Jurkat,cell growth or viability,ATP luminescence,,72 h,IC50,1.01 µM
COc1c(N2C[C@@H]3CCCN[C@@H]3C2)c(F)cc2c(=O)c(C(=O)O)cn(C3CC3)c12,Mycobacteroides abscessus,microbial growth,,ATCC19977,,MIC,1 µM
N.N.[Cl][Pt][Cl],PLC,cell growth or viability,MTT,,72 h,IC50,8.21 µM
Oc1c(Br)cc(Br)cc1-c1[nH]c(Br)c(Br)c1Br,Pseudomonas aeruginosa,microbial growth,,ATCC27853,,MIC,64 µM
